Assay results taken from ChEMBL document CHEMBL4825692, “Benzofuranyl-2-imidazoles as imidazoline I2 receptor ligands for Alzheimer's disease” (Eur J Med Chem, 2021).

How the values were obtained:
Z-138 = test: Cytotoxicity against human Z138 cells at 100 uM by real time IncuCyte proliferation assay; type: cell-based; settings: z-138, 100 µM
How it was run: (§1)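 Adherent lines (LN-229, Capan-1, HCT-116, NCI-H460) seeded at 500–1500 cells/well and treated after overnight attachment. Suspension lines (HL-60, K-562, Z-138, DND-41) seeded at 2500–5500 cells/well directly with compound. Highest concentration 100 μM; proliferation tracked by real-time IncuCyte imaging over 72 h at 37 °C.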

[1] = Cmax in CD-1 mouse at 10 mg/kg, po measured after 24 hrs by HPLC/UV-VS analysis; type: ADME, organism-based; design: route oral, dose 10 mg/kg, time 24 hrs; settings: in vivo
How it was run: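 Male CD1 mice; plasma concentration of drug at 15 min to 24 h after a single oral 10 mg/kg dose, measured by HPLC with UV at 290 nm (calibration 0,025-5 μg/mL, peak area ratio). Non-compartmental analysis of mean concentration–time curves: AUC by trapezoidal rule, Cmax read directly from the mean curve.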

Rattus norvegicus = species on record: Rattus norvegicus; test: Displacement of [3H]idazoxan from imidazoline I2 receptor in rat brain cerebral cortex membrane assessed as occupancy at high affinity site measured after 30 mins by liquid scintillation counting spectrometry
HCT-116 = test: Cytotoxicity against human HCT-116 cells at 100 uM by real time IncuCyte proliferation assay; type: cell-based; settings: hct-116, 100 µM; how it was run: as §1
Cytochrome P450 1A2 = target: T1, Cytochrome P450 1A2 (Homo sapiens, UniProt P05177); test: Inhibition of CYP1A2 (unknown origin) at 10 uM; type: ADME
T1 sequence (P05177 whole entry): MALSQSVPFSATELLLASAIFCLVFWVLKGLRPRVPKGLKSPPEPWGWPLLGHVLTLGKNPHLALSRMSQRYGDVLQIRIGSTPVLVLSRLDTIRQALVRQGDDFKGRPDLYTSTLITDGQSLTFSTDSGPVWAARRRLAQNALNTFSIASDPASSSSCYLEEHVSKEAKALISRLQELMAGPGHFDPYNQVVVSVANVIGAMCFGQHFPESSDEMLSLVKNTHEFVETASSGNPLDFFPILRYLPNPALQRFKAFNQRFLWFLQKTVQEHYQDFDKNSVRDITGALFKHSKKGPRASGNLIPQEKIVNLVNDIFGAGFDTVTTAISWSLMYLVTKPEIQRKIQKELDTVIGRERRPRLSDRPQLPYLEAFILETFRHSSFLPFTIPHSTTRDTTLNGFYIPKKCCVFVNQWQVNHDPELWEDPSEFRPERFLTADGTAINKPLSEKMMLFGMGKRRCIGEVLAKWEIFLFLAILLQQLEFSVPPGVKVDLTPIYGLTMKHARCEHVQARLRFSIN
How it was run: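 Recombinant human CYP1A2, CYP2C9, CYP2C19, CYP2D6 and CYP3A4 (7-BFC or DBF as probe) were tested with probe substances and fluorescent detection, with test compound at 10 μM.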

[2] = Stability in mouse plasma assessed as compound remaining after 6 hrs; type: ADME, cell-free; settings: read-out: Stabilty

**Q.** Which results are given for `Cl.c1ccc2oc(-c3ncc[nH]3)cc2c1`?
**A.** Activity (Z-138): Non-Toxic; Cmax [1]: 600 ng/mL; Activity (Rattus norvegicus): 79%; Activity (HCT-116): Non-Toxic; inhibition (INH) (Cytochrome P450 1A2): Not Active; remaining at 6 h [2]: 100%
